From BindingDB's records for doi:10.1016/j.ejmech.2011.10.030 (Helwan University, 2011) come the findings set out here.

Beta-lactamase, sequence (Q79MP6 whole entry): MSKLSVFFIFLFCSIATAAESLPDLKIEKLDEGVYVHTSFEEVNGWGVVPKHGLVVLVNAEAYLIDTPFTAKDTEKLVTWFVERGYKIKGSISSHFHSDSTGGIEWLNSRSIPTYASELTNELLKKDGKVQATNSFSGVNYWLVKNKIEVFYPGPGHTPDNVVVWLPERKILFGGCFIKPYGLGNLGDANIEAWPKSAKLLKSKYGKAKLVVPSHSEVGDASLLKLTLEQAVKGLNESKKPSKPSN

The assay has as its target Beta-lactamase (Pseudomonas aeruginosa, UniProt Q79MP6). Nature of the assay: Competitive inhibition of Pseudomonas aeruginosa metallo-beta-lactamase IMP-1 expressed in Escherichia coli BL21(DE3) using CENTA as substrate by spectrophotometric analysis. The procedure, abridged:
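IMP-1 lacking the first 21 signal-peptide residues, recombinantly expressed and purified, at 2 nM final. Buffer was 50 mM HEPES, 0.1 M NaCl, 100 µM ZnCl2, pH 7.0, with BSA at 20 µg/mL final. CENTA was varied from 5 to 70 µM final at three inhibitor concentrations. […] was read at 405 nm on a plate reader, and data were fitted by non-linear regression.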
One may read the Ki as a measure of affinity in units of concentration, obtained from inhibition or displacement. Molecule `Cc1ccc(-n2c(-c3ccccc3)c(-c3ccccc3)c3c(Cl)ncnc32)cc1` showed a Ki of 19 µM.

In turn, `Cc1ccc(-n2cc(-c3ccccc3)c3c(Cl)ncnc32)cc1` yielded a Ki of 33 µM.

Molecule `Cc1ccc(-n2c(-c3ccccc3)c(-c3ccccc3)c3c(N/N=C/c4ccccc4)ncnc32)cc1` showed a Ki of 18 µM.

For the molecule `Cc1ccc(-n2c(-c3ccccc3)c(-c3ccccc3)c3c2ncn2c(=S)[nH]nc32)cc1`, the affinity corresponds to a Ki of 15 µM. This Ki and that of the molecule before are within 1.5-fold of each other.

The molecule `COc1ccc(-n2c3c(c(-c4ccccc4)c2-c2ccccc2)C(=C(C#N)C#N)NC=N3)cc1` gave an inhibition constant Ki of 29 µM. This Ki is about 1.9-fold higher than that of the molecule before.

In turn, `COc1ccc(-n2c(-c3ccccc3)c(-c3ccccc3)c3c(Cl)ncnc32)cc1` showed a Ki of 12 µM.
